Assays:
[1] = molecular target: Fatty acid synthase (Homo sapiens) (UniProt P49327); assay: Inhibition of FASN in human NCI-H1703 cells expressing FASN assessed as disruption of AKT/FASN positive feedback loop by measuring decrease in phosphorylated AKT expression at 1 uM after 48 hrs by Western immunoblot based densitometric assay relative to control; type: cell-based
In short: (§1)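 PC-9 or H1703 cells were seeded at 8 × 10^5 per 100 mm dish and treated for 48 h at 1 or 5 µM (or 5, 50 and 100 µM). RIPA lysates were BCA-quantified and run on 8% SDS-PAGE, then transferred to PVDF. Blots were probed for FASN, AKT, phospho-AKT S473 and GAPDH and detected by ECL. Bands were quantified by densitometry and normalised to vehicle control.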

[2] = Selectivity index, ratio of IC50 for human SAE cells lacking FASN expression to IC50 for human NCI-H1299 cells expressing FASN expression
In short: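 Index is the SAEC IC50 divided by the IC50 in the FASN-expressing NSCLC line. IC50s came from MTS viability after 72 h exposure at 37 °C, 5% CO2, DMSO 0.1% v/v. Absorbance was read at 490 nm after 2 h. The fit was % viability against log concentration, with 4 technical repeats and 3 independent experiments. NSCLC lines were grown in RPMI/10% FBS; SAEC in BEGM.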

[3] = molecular target: Fatty acid synthase (Homo sapiens) (UniProt P49327); assay: Inhibition of FASN in human NCI-H1703 cells expressing FASN assessed as disruption of AKT/FASN positive feedback loop by measuring decrease in ratio of phosphoAKT/AKT expression at 1 uM after 48 hrs by Western immunoblot based densitometric assay relative to control; type: cell-based; in short: as §1

Chain of Fatty acid synthase (Homo sapiens) (P49327 whole entry, looked up): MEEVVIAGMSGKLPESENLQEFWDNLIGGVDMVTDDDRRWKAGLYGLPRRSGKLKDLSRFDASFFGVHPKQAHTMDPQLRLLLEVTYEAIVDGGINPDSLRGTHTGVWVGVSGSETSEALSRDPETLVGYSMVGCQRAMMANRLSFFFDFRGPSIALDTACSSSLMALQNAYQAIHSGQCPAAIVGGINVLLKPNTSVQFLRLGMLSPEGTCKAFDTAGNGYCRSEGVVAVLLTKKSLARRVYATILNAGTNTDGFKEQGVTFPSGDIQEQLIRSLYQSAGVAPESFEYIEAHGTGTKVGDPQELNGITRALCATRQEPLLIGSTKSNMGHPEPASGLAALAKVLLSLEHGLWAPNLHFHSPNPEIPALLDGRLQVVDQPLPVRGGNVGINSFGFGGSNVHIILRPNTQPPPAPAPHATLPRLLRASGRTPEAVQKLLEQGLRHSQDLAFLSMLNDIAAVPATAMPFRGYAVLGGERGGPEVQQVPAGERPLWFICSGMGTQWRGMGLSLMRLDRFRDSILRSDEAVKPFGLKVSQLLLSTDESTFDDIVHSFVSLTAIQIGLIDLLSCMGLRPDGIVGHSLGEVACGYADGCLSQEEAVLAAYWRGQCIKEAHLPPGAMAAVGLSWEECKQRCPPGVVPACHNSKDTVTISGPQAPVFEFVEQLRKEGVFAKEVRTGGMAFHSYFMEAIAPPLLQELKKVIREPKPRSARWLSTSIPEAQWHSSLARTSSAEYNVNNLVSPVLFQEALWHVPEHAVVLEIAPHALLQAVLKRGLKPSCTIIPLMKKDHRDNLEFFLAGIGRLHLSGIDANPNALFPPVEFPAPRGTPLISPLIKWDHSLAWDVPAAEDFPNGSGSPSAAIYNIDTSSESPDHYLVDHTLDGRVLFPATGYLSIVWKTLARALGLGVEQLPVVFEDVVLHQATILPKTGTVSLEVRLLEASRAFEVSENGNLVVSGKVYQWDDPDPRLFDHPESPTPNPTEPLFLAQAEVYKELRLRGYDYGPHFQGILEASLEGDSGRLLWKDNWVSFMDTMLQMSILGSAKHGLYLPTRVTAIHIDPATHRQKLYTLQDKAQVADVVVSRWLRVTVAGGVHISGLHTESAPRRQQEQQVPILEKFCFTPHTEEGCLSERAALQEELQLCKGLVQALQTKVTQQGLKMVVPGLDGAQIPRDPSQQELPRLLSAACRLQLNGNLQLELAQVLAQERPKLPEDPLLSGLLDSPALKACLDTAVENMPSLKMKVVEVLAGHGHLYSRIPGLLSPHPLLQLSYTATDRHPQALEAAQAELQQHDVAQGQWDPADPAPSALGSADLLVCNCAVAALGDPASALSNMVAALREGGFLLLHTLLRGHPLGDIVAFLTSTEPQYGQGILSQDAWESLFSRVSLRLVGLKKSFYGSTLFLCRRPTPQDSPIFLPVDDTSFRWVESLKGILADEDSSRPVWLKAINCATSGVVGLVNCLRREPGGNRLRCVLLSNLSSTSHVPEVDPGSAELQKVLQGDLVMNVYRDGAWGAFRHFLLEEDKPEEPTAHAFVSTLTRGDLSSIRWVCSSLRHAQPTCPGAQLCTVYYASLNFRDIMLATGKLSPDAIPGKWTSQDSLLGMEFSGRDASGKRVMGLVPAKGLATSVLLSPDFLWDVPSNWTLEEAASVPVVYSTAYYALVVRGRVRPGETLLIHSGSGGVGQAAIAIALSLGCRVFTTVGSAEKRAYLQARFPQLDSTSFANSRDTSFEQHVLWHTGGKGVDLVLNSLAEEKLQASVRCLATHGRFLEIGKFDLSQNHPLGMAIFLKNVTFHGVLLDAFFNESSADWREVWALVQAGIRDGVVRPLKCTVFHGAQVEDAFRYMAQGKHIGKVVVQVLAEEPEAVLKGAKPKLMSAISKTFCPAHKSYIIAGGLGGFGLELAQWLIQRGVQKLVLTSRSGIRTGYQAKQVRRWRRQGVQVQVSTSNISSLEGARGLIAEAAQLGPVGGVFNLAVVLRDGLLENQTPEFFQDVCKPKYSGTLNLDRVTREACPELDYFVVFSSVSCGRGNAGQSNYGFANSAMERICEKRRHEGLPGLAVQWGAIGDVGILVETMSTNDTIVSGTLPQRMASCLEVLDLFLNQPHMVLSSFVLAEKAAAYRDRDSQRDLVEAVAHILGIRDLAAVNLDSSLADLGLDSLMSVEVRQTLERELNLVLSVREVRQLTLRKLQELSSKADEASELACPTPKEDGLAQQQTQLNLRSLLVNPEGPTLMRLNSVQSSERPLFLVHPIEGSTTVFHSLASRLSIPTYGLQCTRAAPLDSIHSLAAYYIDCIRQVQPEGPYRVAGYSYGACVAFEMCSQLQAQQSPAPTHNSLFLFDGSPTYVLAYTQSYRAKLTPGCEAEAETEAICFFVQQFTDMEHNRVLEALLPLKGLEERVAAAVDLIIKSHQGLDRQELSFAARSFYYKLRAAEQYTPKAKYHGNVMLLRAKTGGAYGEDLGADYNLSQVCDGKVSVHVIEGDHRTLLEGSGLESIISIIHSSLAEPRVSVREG

Row | SMILES | Ratio [1] | Ratio IC50 [2] | Ratio [3]
1 | O=C(Oc1ccc(/C=C/c2ccc(OC(=O)c3cc(O)c(O)c(O)c3)cc2)cc1)c1cc(O)c(O)c(O)c1 | 0.09 | 1.5 | 0.04
2 | O=C(Oc1ccc(/C=C/c2cccc(OC(=O)c3cc(O)c(O)c(O)c3)c2)cc1)c1cc(O)c(O)c(O)c1 | 0.57 | 2.2 | 0.16
